Key:
[1] = test system: HUVEC invasion by S. aureus ATCC 29213 (MSSA); assay: Invasion assay: HUVEC infected with Alexa Fluor 488-labeled MSSA, flow cytometry; format: cell-based, human; details: for Internalized bacteria (% vehicle control ± SEM), RSM structural analog: N = 5
HUVEC = assay: Cytotoxicity assay; format: cell-based, human; details: 10 μmol/L; for Mean fluorescence intensity (×10^4± SEM), Compound: PI fluorescence, N = 3
Summary of the method: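 HUVEC plated and compound-treated as for invasion: 1×10^5 cells/ml in 35 mm dishes or 1×10^4 cells/ml in 96-well plates, Attachment Factor-coated. Cells scraped and washed in FACS buffer (2% BSA/0.1% sodium azide/PBS). Brief incubation with propidium iodide at 0.5 mg/ml, then fluorescence read at once on Accuri C6 flow cytometer; MFI reported.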

MSSA (ATCC 29213) = assay: Bactericidal activity assay, MSSA; format: cell-based, Staphylococcus aureus; details: 10 μmol/L; for CFU/ml (×10^10± SEM), Compound: 1 h, 1.2 × 10^8 CFU/ml incubated, N = 3
Summary of the method: (§1)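 Washed S. aureus (overnight TSB at 225 rpm, 37°C; subcultured; saline-washed), 1.2 × 10^8 CFU/ml, incubated with test compound or vehicle control in EndoGRO-LS medium (1 h, 5% CO2, 37°C). Serial dilutions plated on tryptic soy agar (18-20 h, 37°C); colonies counted and CFU/ml calculated.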

[2] = test system: endothelial cell invasion by S. aureus; details: cited from earlier work
S. aureus pneumonia = details: cited from earlier work
[3] = test system: HUVEC invasion by MRSA252 NRS71; assay: Invasion assay with hospital MRSA strain; format: cell-based, human; details: 10 μmol/L, 18-20 h pretreatment
Summary of the method: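 HUVEC pretreated 18-20 h with test compound or vehicle. MRSA252 NRS71 labeled through protein A with rabbit anti-mouse IgG Alexa Fluor 488 (final 8 μg/ml, RT, 20 min), washed, set to 3×10^8 CFU/ml. Infection at MOI 1440 (1 h, 37°C, 5% CO2), then lysostaphin (20 μg/ml)/gentamicin (50 μg/ml) for 45 min. Cells scraped and fixed in 1% BSA/0.74% formaldehyde; MFI from 1500 FSC/SSC-gated cells, as % control.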

HUVEC invasion by NRS123 = assay: Invasion assay with community-acquired MRSA strain; format: cell-based, human; details: 10 μmol/L, 18-20 h pretreatment
Summary of the method: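 Attachment Factor-coated dishes seeded with HUVEC, pretreated 18-20 h with test compound or matched vehicle. Stocks were 5 mmol/L in DMSO or PEG, diluted to 1 mmol/L in solvent, then into EndoGRO-LS. Unlabeled saline-washed NRS123 at MOI 1440 (1 h, 37°C). Extracellular bacteria killed with 20 μg/ml lysostaphin/50 μg/ml gentamicin (45 min). Cells lysed with 1% saponin/PBS (20 min); dilutions plated on TSA (16 h), CFU/ml counted.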

[4] = test system: actin stress fibers in HUVEC; assay: Actin stress fiber disassembly, immunofluorescence; format: cell-based, human; details: 10 μmol/L, 18-20 h, infected 1 h
Summary of the method: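 HUVEC (3 × 10^5/ml, Attachment Factor-coated glass-bottom dishes) pretreated 18-20 h with PEG vehicle or test compound. Infected with S. aureus (MOI 1200, 1 h, 5% CO2, 37°C), PBS-washed, fixed in 4% paraformaldehyde (30 min), then permeabilized/blocked in 0.1% Triton/1% BSA. Stained with Alexa Fluor 488 phalloidin (1:40), imaged by confocal (40X water immersion). Scored as % cells lacking stress fibers, 100-200 cells/treatment from random fields; χ2 test.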

[5] = test system: vinculin-containing adhesion complexes in HUVEC; assay: Vinculin-containing adhesion complexes, immunofluorescence; format: cell-based, human; details: 10 μmol/L, 18-20 h; vehicle control 64%
Summary of the method: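 HUVEC at 3 × 10^4 on Attachment Factor-coated glass-bottom dishes, treated 18-20 h with DMSO vehicle or test compound. Fixed, then permeabilized/blocked (0.1% Triton/1% BSA). Stained with anti-vinculin (1:25), then rabbit anti-mouse Alexa Fluor 488 (1:250). Confocal imaging at 63X water immersion; Z-stack maximum projections. Percentage of cells with adhesion complexes from 100-200 cells/treatment in random fields; χ2 test.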

β1 integrin subunit = assay: β1 integrin surface expression, flow cytometry; format: cell-based, human; details: 10 μmol/L, 18-20 h, vs vehicle control
Summary of the method: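 Following 18-20 h pretreatment (DMSO vehicle or test compound), integrin recycling stopped at 4°C for 15 min. Cells scraped and washed in FACS buffer, stained with PE-conjugated anti-β1 (30 min, on ice), then fixed in FACS buffer with 4% paraformaldehyde. PE MFI measured on 600 FSC-A/SSC-A-gated cells; expressed as percent control; Mann-Whitney Rank Sum test.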

[6] = test system: HUVEC adhesion to human fibronectin; assay: Fibronectin adhesion assay; format: cell-based; details: 10 μmol/L, 18-20 h; vehicle control 24±4%
Summary of the method: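 Compound or DMSO vehicle applied to HUVEC for 18-20 h (invasion-assay plating). Wells coated with human fibronectin (20 μg/ml, 2 h, 37°C) and blocked with 2% BSA (30 min, RT). Scraped cells counted by flow cytometry for input, re-plated 2 h at 37°C/5% CO2. After PBS washes, adherent cells trypsinized, fixed, counted; normalized to input. Two pooled experiments, n=8/treatment.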

MRSA252 NRS71 = assay: Bactericidal activity assay, MRSA252 NRS71; format: cell-based, Staphylococcus aureus; details: 10 μmol/L
Summary of the method: as §1

NRS123 = assay: Bactericidal activity assay, NRS123; format: cell-based, Staphylococcus aureus
Summary of the method: as §1

[7] = test system: HUVEC infected with Staphylococcus aureus; assay: Transmission electron microscopy of infected HUVEC; format: cell-based, human; details: 10 μmol/L, 18-20 h pretreatment, infected 2 h
Summary of the method: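 Coverslip HUVEC (3 × 10^5/ml) pretreated 18-20 h with PEG vehicle or test compound, infected with S. aureus (MOI 30, 2 h, 37°C). Lysostaphin/gentamicin removal (45 min), then 24 h in antibiotic medium. Fixed in 2.5% glutaraldehyde/2.0% paraformaldehyde/2 mmol/L Ca/1 mmol/L Mg; post-fixed in 1% OsO4/1.5% ferrocyanide in 0.1 mol/L cacodylate. Ethanol/propylene oxide dehydration, resin embedding. Ultrathin sections stained with uranyl acetate/lead citrate, imaged at 120 kV.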

SMILES	Internalized bacteria (% vehicle control ± SEM), RSM structural analog ([1]; 10 μmol/L)	Mean fluorescence intensity (×10^4± SEM), Compound (HUVEC)	CFU/ml (×10^10± SEM), Compound (MSSA (ATCC 29213))	further results
COCCOc1ccc(C2=NN(c3ccc(S(N)(=O)=O)cc3)C(c3ccc(Cl)cc3)C2)cc1 (stereo not shown) [RSM 20]	61 ± 4 % ^††	2.1 ± 0.2 ×10^4	2.1 ± 0.4 CFU/ml ×10^10	–
CCC(C)(C)C(=O)O[C@H]1C[C@@H](C)C=C2C=C[C@H](C)[C@H](CC[C@@H]3C[C@@H](O)CC(=O)O3)[C@H]21 [simvastatin]	–	–	–	Endothelial cell invasion by S. aureus [2]: decreased; Survival in a murine model of pneumonia (S. aureus pneumonia): improved survival
COc1ccc(C2C(C)C(c3ccccc3)=NN2c2ccc(S(N)(=O)=O)cc2)cc1 (stereo not shown) [RSM 19]	61 ± 2 % ^††	2.6 ± 0.01 ×10^4	–	–
COc1ccc(C2=NN(c3ccc(S(N)(=O)=O)cc3)C(c3ccccc3)C2)cc1 (stereo not shown) [RSM 07]	34 ± 2 % ^††	2.5 ± 0.4 ×10^4	2.8 ± 0.3 CFU/ml ×10^10	–
NS(=O)(=O)c1ccc(N2N=C(c3ccccc3)CC2c2ccc3c(c2)OCO3)cc1 (stereo not shown) [RSM 05]	38 ± 3 % ^††	3.9 ± 0.2 ×10^4	1.6 ± 0.3 CFU/ml ×10^10	–
COc1ccc(C2=NN(c3ccc(S(N)(=O)=O)cc3)C(c3ccc(OC)c(OC)c3)C2)cc1 (stereo not shown) [RSM 16]	63 ± 4 % ^†††	1.4 ± 0.2 ×10^4	1.8 ± 0.4 CFU/ml ×10^10	–
COc1ccc(C2C3Cc4ccccc4C3=NN2c2ccc(S(N)(=O)=O)cc2)cc1 (stereo not shown) [RSM 21]	79 ± 3 % ^†	2.8 ± 0.09 ×10^4	3.0 ± 0.2 CFU/ml ×10^10	–
COc1ccc(C2CC(c3ccccc3)=NN2c2ccc(S(N)(=O)=O)cc2)cc1OC (stereo not shown) [RSM 15]	45 ± 1 % ^†††	4.0 ± 0.4 ×10^4	2.0 ± 0.2 CFU/ml ×10^10	–
COc1ccc(C2CC(c3ccccc3)=NN2c2ccc(S(N)(=O)=O)cc2)cc1 (stereo not shown) [ML 141, 4-[3-(4-methoxyphenyl)-5-phenyl-3,4-dihydropyrazol-2-yl]benzenesulfonamide]	–	2.1 ± 0.3 ×10^4	1.8 ± 0.6 CFU/ml ×10^10	Mean fluorescence intensity in washout samples (reversibility) ([1]; 10 μmol/L 1 h pretreatment, media replaced with vehicle 40 min prior to invasion): returned to baseline; Mean fluorescence intensity compared to vehicle control ([1]; 10 μmol/L, 18-20 h pretreatment, 1 h infection): lower; Invasion by MRSA252 NRS71 [3]: inhibited invasion; Invasion by NRS123 (HUVEC invasion by NRS123): inhibited invasion; Actin stress fibers in infected cells [4]: remained intact; HUVEC with vinculin-containing adhesion complexes [5]: 37%; Expression of β1 (β1 integrin subunit): No difference; HUVEC adhesion to fibronectin [6]: 14±2%; Cytotoxicity in HUVEC (HUVEC; incubated 1 h): Cytotoxicity was not detected; Bactericidal activity against MSSA (MSSA (ATCC 29213)): Bactericidal activity was not detected; Bactericidal activity against MRSA252 NRS71 (MRSA252 NRS71): Bactericidal activity was not detected; CFU/ml recovered, MRSA252 NRS71 (MRSA252 NRS71; 1 h, 1.2 × 10^8 CFU/ml incubated): 1.9 × 10^10 ±0.2 CFU/ml; Bactericidal activity against NRS123 (NRS123; 10 μmol/L): Bactericidal activity was not detected; CFU/ml recovered, NRS123 (NRS123; 1.2 × 10^8 CFU/ml incubated, vehicle control 4.5 × 10^10 ±0.6): 5.6 × 10^10 ±1.5 CFU/ml; Organelles 24 h post-invasion (ultrastructure) [7]: remained intact; Filopodia at the host cell membrane in response to bacteria ([7]; 24 h post-invasion): not detected
COc1ccc(C2=NN(c3ccc(S(N)(=O)=O)cc3)C(c3ccc4c(c3)OCO4)C2)cc1 (stereo not shown) [RSM 06]	23 ± 1 % ^†††	2.8 ± 0.1 ×10^4	1.0 ± 0.3 CFU/ml ×10^10	–

— publication PMC4469273 (Current pharmaceutical biotechnology, 2014)
